Results taken from ChEMBL document CHEMBL1833832, “The discovery of long-acting saligenin β₂ adrenergic receptor agonists incorporating a urea group” (Bioorg Med Chem, 2011).

Legend:
Cavia porcellus [1] = species on record: Cavia porcellus; test: Bronchodilatory activity against electrically-stimulated contraction in guinea pig trachea assessed as onset time for bronchorelaxation activity; type: functional
How it was run: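 Isolated guinea pig trachea strips were superfused and contracted electrically. Agonist was perfused until maximal relaxation was reached. Onset was taken as the time for an EC50 concentration to reach 50% of maximal relaxant effect. Minimum n = 2.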

[2] = molecular target: Beta-2 adrenergic receptor (Homo sapiens, UniProt P07550); test: Agonist activity at human beta2 receptor expressed in CHO cells assessed as cAMP accumulation; type: functional, cell-based
Liver microsomes = test: Metabolic stability in human liver microsomes assessed as compound turn over ratio relative to verapamil; type: ADME, Microsome
[3] = molecular target: Beta-3 adrenergic receptor (Homo sapiens, UniProt P13945); test: Agonist activity at human beta3 receptor expressed in CHO cells assessed as cAMP accumulation; type: functional, cell-based
[4] = Lipophilicity, log D of the compound at pH 6.4; type: physicochemical; settings: buffer
[5] = molecular target: Beta-1 adrenergic receptor (Homo sapiens, UniProt P08588); test: Agonist activity at human beta1 receptor expressed in CHO cells assessed as cAMP accumulation; type: functional, cell-based
[6] = molecular target: Beta-2 adrenergic receptor (Cavia porcellus, UniProt Q8K4Z4); test: Agonist activity at beta2 adrenergic receptor in guinea pig tracheal strip assessed as inhibition of electrically-induced bronchocontractile response; type: functional, tissue-based, Trachea
Cavia porcellus [7] = test: Bronchodilatory activity against histamine-induced bronchospasm in guinea pig assessed as time taken for 50% recovery of bronchospasm at 10 times EC90 administered via nebulizer; type: functional
How it was run: (§1)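 In vivo guinea pig model with histamine-induced bronchospasm, measured in a plethysmograph chamber. Compound was given as a nebulised solution in dimethyl acetamide-saline vehicle. Potency is expressed as the EC90 nebuliser concentration.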

Rattus norvegicus = test: Liver blood flow in Han Wistar rat at 0.25 mg/kg, iv; type: ADME, organism-based; design: dose 0.25 mg/kg, route intravenous; settings: in vivo
[8] = Oral bioavailability in Beagle dog at 0.25 mg/kg; settings: in vivo
[9] = Volume of distribution at steady state in Beagle dog at 0.05 mg/kg, iv; settings: in vivo, read-out: Vdss
Cavia porcellus [10] = species on record: Cavia porcellus; test: Bronchodilatory activity against histamine-induced bronchospasm in the guinea pig; type: functional; how it was run: as §1
[11] = Plasma clearance in Beagle dog at 0.05 mg/kg, iv
[12] = AUC in Han Wistar rat at 2 mg/kg, po; type: ADME, organism-based; design: dose 2 mg/kg, route oral; settings: plasma
How it was run: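 Oral absorption in rat was measured as AUC using a deconjugated HPV model.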

[13] = Volume of distribution at steady state in Han Wistar rat at 0.25 mg/kg, iv; type: ADME, organism-based; design: dose 0.25 mg/kg, route intravenous; settings: in vivo, read-out: Vdss
How it was run: (§2)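 Pharmacokinetics were run in male Han Wistar rat and Beagle dog, dosed intravenously and orally. Plasma clearance, steady-state volume of distribution, half-life and oral bioavailability were derived from the plasma profiles. Rat plasma samples were deconjugated before analysis.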

[14] = Half life in Beagle dog at 0.05 mg/kg, iv; settings: in vivo
[15] = Half life in Han Wistar rat at 0.25 mg/kg, iv; type: ADME, organism-based; design: dose 0.25 mg/kg, route intravenous; settings: in vivo; how it was run: as §2
Canis familiaris = test: Liver blood flow in Beagle dog at 0.05 mg/kg, iv; settings: in vivo
[16] = Plasma clearance in Han Wistar rat at 0.25 mg/kg, iv; type: ADME, organism-based; design: dose 0.25 mg/kg, route intravenous; how it was run: as §2
[17] = Oral bioavailability in Han Wistar rat at 2 mg/kg; type: ADME, organism-based; settings: in vivo; how it was run: as §2
Cavia porcellus [18] = test: Bronchodilatory activity against histamine-induced bronchospasm in guinea pig assessed as time taken for 50% recovery of bronchospasm at EC90 administered via nebulizer; type: functional; how it was run: as §1
[19] = Oral bioavailability in dog; type: ADME, organism-based, Canis lupus familiaris; settings: in vivo; how it was run: as §2

Sequence of Beta-2 adrenergic receptor (Cavia porcellus, UniProt Q8K4Z4) (Q8K4Z4 whole entry): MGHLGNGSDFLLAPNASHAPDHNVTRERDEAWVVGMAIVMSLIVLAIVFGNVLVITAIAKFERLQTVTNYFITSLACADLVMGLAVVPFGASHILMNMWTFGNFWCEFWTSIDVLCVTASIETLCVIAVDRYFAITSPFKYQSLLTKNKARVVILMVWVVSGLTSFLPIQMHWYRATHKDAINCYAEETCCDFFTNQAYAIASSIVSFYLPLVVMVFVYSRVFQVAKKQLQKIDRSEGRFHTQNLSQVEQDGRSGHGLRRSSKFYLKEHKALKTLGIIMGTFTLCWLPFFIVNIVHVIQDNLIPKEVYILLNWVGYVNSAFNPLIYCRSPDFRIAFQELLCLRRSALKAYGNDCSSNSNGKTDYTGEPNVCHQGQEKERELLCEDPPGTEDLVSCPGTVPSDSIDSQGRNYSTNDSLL
Sequence of Beta-1 adrenergic receptor (P08588 whole entry): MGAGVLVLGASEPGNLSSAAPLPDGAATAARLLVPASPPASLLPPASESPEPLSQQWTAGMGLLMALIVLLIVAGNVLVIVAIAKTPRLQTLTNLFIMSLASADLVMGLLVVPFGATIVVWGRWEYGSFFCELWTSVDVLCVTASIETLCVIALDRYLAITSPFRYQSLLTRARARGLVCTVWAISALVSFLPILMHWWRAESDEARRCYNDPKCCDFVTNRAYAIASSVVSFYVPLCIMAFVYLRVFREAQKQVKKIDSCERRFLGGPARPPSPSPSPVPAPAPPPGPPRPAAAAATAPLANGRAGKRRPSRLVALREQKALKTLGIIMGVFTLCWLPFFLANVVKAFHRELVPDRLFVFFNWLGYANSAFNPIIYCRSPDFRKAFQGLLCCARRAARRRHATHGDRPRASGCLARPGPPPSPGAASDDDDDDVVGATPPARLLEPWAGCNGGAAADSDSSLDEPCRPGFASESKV
Sequence of Beta-3 adrenergic receptor (P13945 whole entry): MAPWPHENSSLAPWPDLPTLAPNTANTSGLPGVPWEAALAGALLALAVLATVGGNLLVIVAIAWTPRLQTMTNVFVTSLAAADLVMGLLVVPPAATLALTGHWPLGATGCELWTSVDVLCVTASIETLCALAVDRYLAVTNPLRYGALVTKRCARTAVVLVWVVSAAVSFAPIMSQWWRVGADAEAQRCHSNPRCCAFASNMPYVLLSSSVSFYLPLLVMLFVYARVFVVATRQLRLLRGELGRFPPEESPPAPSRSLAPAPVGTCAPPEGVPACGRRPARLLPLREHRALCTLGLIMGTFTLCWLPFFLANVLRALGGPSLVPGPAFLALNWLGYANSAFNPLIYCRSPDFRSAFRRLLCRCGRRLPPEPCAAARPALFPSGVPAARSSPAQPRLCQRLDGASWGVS
Sequence of Beta-2 adrenergic receptor (Homo sapiens, UniProt P07550) (P07550 whole entry): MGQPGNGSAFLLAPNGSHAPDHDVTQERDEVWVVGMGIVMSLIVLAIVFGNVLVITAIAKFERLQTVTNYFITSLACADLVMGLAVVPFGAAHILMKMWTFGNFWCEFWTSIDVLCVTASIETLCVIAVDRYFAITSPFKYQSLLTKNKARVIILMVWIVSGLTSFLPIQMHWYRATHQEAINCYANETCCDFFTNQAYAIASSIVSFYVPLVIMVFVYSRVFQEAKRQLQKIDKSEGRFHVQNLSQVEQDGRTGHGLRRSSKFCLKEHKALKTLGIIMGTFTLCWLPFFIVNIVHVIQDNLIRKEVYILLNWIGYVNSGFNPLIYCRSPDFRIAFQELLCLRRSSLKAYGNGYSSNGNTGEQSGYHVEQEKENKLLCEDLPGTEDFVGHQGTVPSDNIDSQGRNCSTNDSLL

| Compound | EC50 [2] [nM] | fold change (FC) (Liver microsomes) | EC50 [3] [nM] | logD [4] | EC50 [5] [nM] | EC50 [6] [nM] | Time (Cavia porcellus [1]) [min] | further results |
| --- | --- | --- | --- | --- | --- | --- | --- | --- |
| CC(=O)O.CCNC(=O)Nc1cccc(CCCCOCCCCCCNC[C@H](O)c2ccc(O)c(CO)c2)c1 | 1 | 0.81 | 158 | 0.5 | 31.6 | 1.26 | 15 |  |
| CC(=O)O.O=C(Nc1cccc(CCCCOCCCCCCNC[C@H](O)c2ccc(O)c(CO)c2)c1)NC1CCCCC1 | 1 | 2.18 | 2.51 |  | 7.94 |  |  |  |
| CC(=O)O.CCNC(=O)Nc1ccc(CCCCOCCCCCCNC[C@H](O)c2ccc(O)c(CO)c2)cc1 | 0.501 | 1.37 | 12.6 |  | 31.6 |  |  |  |
| NC(=O)CNC(=O)Nc1cccc(CCCCOCCCCCCNC[C@H](O)c2ccc(O)c(CO)c2)c1.O=CO | 0.251 |  | 100 | -0.78 | 31.6 | 0.251 | 9 |  |
| CC(=O)O.NC(=O)Nc1cc(CCCCOCCCCCCNC[C@H](O)c2ccc(O)c(CO)c2)cc(C(F)(F)F)c1 | 1 | 1.34 | 25.1 |  | 50.1 |  |  |  |
| CC(=O)O.Cc1cc(CCCCOCCCCCCNC[C@H](O)c2ccc(O)c(CO)c2)cc(NC(N)=O)c1 | 0.158 | 1.17 | 39.8 | 0.2 | 39.8 | 1.58 | 10 | Time (Cavia porcellus [7]): 18 h; QH (Rattus norvegicus): 100%; bioavailability [8]: 6%; Vd [9]: 0.55 L/kg; EC90 (Cavia porcellus [10]): 10000 nM; clearance [11]: 6 mL/min/kg; AUC [12]: 80.2 ng·h/mL; Vd [13]: 2 L/kg; half-life [14]: 60 min; half-life [15]: 54 min; QH (Canis familiaris): < 67%; clearance [16]: 83 mL/min/kg; bioavailability [17]: < 5%; Time (Cavia porcellus [18]): 7 h |

Second part, led by results:

| EC50 [2] [nM] | fold change (FC) (Liver microsomes) | EC50 [3] [nM] | logD [4] | EC50 [5] [nM] | EC50 [6] [nM] | Compound | Time (Cavia porcellus [1]) [min] | further results |
| --- | --- | --- | --- | --- | --- | --- | --- | --- |
| 0.794 | 0.97 | 7.94 | -0.28 | 63.1 | 2.51 | CC(=O)O.NC(=O)Nc1cccc(CCCCOCCCCCCNC[C@H](O)c2ccc(O)c(CO)c2)c1 | 13.5 |  |
| 0.501 | 1.64 | 15.8 |  | 7.94 |  | CC(=O)O.NC(=O)NCc1cccc(CCCCOCCCCCCNC[C@H](O)c2ccc(O)c(CO)c2)c1 |  |  |
| 0.631 | 0.72 | 31.6 |  | 31.6 |  | CC(=O)O.CCNC(=O)NCc1cccc(CCCCOCCCCCCNC[C@H](O)c2ccc(O)c(CO)c2)c1 |  |  |
| 0.316 |  | 12.6 |  | 10 |  | O=C(CNC(=O)Nc1cccc(CCCCOCCCCCCNC[C@H](O)c2ccc(O)c(CO)c2)c1)NC1CCCC1 |  |  |
|  |  |  | 1.06 |  |  | OCc1cc(C(O)CNCCCCCCOCCCCc2ccccc2)ccc1O (configuration not stated) [SALMETEROL] |  | bioavailability [19]: 66%; Time (Cavia porcellus [18]): 8 h |
